# Experimental data of several laboratories.
# Lines come from different studies, so protocols differ.
Compound,tested on,assay,system,setting,quantity,value
O=C(Nc1nc2cc(-c3ccc4ncn(Cc5ccccc5)c(=O)c4c3)ccc2s1)NC1CCCCC1,NCI-H1975,"cell growth or viability, MTT",,72 h,IC50,> 20000 nM
Nc1nc2c(ncn2COCCO)c(=O)[nH]1,Human alphaherpesvirus 2,"viral replication, inhibitor, qPCR",BEAS-2B,,IC50,160 nM
CCOc1ccc(Nc2c3c(nc4ccccc24)CCC3)cc1,Leishmania amazonensis,"parasite growth, MTT",,promastigote,IC50,1430 nM
CCCC(C)C(=O)Nc1ccc(-c2ccc3ncn(CCC)c(=O)c3c2)cn1 (stereo not shown),NCI-H1975,"cell growth or viability, CCK-8",,72 h,IC50,2760 nM
COc1ccc2/c(=N/c3ccccc3NC(=O)[C@@H](N)C(C)(C)C)cc(-c3ccc4c(c3)OCO4)oc2c1,NCI-H1975,"cell growth or viability, CCK-8",,1 µM,inhibition,9.4%
COc1cccc(NC(=O)Nc2nc3cc(-c4ccc5ncn(Cc6ccccc6)c(=O)c5c4)ccc3s2)c1,NCI-H1975,"cell growth or viability, MTT",,72 h,IC50,> 20000 nM
NCC(=O)Nc1ccccc1/N=c1\cc(-c2ccc3c(c2)OCO3)oc2ccccc12,NCI-H1975,"cell growth or viability, CCK-8",,1 µM,inhibition,1.26%
CCCCn1cnc2ccc(-c3ccc(NC(=O)Nc4ccc(OC)cc4)nc3)cc2c1=O,NCI-H1975,"cell growth or viability, CCK-8",,72 h,IC50,> 10000 nM
C[C@H](N)C(=O)Nc1ccccc1/N=c1\cc(-c2ccc3c(c2)OCCO3)oc2c([N+](=O)[O-])cccc12,NCI-H1975,"cell growth or viability, CCK-8",,1 µM,inhibition,1.15%
COc1cccc(NC(=O)Nc2nc3cc(-c4ccc5ncn(CCC6CCCCC6)c(=O)c5c4)ccc3s2)c1,NCI-H1975,"cell growth or viability, MTT",,72 h,IC50,> 20000 nM
CCCCn1cnc2ccc(-c3ccc(NC(=O)CCC)nc3)cc2c1=O,NCI-H1975,"cell growth or viability, CCK-8",,72 h,IC50,1270 nM
COc1cccc(NC(=O)Nc2nc3cc(-c4ccc5ncn(CCN6CCOCC6)c(=O)c5c4)ccc3s2)c1,NCI-H1975,"cell growth or viability, MTT",,72 h,IC50,> 20000 nM
NCCC(=O)Nc1ccc(/N=c2\cc(-c3ccc4c(c3)OCO4)oc3ccccc23)cc1,NCI-H1975,"cell growth or viability, CCK-8",,1 µM,inhibition,0.71%
CCCC(=O)Nc1ccc(-c2ccc3ncn(Cc4ccccc4)c(=O)c3c2)cn1,NCI-H1975,"cell growth or viability, CCK-8",,72 h,IC50,> 10000 nM
NCC(=O)Nc1ccccc1/N=c1\cc(-c2ccc3c(c2)OCO3)oc2c(N)cccc12,NCI-H1975,"cell growth or viability, CCK-8",,1 µM,inhibition,4.64%
CCCCn1cnc2ccc(-c3ccc(NC(=O)C4CCCCC4)nc3)cc2c1=O,NCI-H1975,"cell growth or viability, CCK-8",,72 h,IC50,1600 nM
